# Assay results: PubChem BioAssay
# Active and inactive are the calls of the source.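 Rule for the calls, unless noted: active = Her2 level under about 52% in both replicate screens, with viability over 70% of control (limit read from the data); inconclusive = Her2 under the limit in one screen only, or viability under 70%; inactive = Her2 level above the set limit.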
# Key:
# [1] = reducers of endogenous Her2 protein level, primary screen, SKBR3 breast tumor cells, AlphaScreen, ATP viability (AID 461); settings: 18-24 h, measured here: SKBR3 viability, ATP luminescence, at 10 µM;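 for Her2 level: lower value means less Her2 protein in the cells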;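 for viability: percent of carrier control wells set as 100% viability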
# [2] = biological target: Receptor tyrosine-protein kinase erbB-2 (Homo sapiens) (UniProt P04626); experiment: as above; settings: 18-24 h, at 10 µM, stronger effect = lower value
# Chain of Receptor tyrosine-protein kinase erbB-2 (Homo sapiens) (P04626 whole entry, looked up): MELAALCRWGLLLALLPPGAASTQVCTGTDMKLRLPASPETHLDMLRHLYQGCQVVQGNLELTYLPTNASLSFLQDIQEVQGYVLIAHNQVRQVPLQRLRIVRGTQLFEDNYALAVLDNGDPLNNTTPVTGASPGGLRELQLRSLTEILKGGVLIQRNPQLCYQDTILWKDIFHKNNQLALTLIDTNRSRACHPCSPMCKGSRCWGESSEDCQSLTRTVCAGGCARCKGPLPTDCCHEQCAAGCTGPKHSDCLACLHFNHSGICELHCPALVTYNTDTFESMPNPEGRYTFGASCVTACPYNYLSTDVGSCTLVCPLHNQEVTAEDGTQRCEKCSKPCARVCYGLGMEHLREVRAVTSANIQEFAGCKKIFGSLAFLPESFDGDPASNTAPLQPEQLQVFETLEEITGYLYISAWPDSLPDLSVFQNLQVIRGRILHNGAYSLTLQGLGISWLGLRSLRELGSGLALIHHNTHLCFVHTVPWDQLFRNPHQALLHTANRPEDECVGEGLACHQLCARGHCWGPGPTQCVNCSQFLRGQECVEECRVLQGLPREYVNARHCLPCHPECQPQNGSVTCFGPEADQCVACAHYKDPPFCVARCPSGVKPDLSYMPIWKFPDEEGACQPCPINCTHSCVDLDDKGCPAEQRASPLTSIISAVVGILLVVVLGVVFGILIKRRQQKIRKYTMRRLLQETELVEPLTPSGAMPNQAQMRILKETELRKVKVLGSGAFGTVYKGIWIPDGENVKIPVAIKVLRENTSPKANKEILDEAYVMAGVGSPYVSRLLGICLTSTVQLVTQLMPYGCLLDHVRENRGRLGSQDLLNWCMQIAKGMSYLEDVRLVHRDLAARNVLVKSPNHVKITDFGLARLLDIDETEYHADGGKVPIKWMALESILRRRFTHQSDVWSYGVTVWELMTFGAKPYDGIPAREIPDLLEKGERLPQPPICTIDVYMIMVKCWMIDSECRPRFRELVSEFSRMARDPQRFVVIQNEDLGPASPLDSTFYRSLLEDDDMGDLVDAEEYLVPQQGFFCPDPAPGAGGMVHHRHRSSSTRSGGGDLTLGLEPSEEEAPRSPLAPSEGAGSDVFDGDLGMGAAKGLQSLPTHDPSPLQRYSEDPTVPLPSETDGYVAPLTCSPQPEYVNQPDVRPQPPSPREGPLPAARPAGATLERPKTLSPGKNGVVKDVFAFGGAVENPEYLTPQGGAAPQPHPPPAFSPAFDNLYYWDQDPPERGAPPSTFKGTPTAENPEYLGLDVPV
# [3] = SK-BR-3 cell growth inhibitors, pilot screen, 24 h, human (AID 572;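 active = viability at or below 10% of carrier control in both of two separate runs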;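 note: compound exposure lasted between 18 and 24 h rather than exactly 24 h; 100% = carrier-treated control wells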); settings: SK-BR-3 viability, CellTiter-Glo luminescence, at 10 µM, stronger effect = lower value
# [4] = HUVEC growth inhibition – cell-based, human, primary screen (AID 575;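 active = viability at or below 30% in both replicate assays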;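 note: 100% = median of untreated cell wells with 0.1% DMSO on each plate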); settings: HUVEC proliferation, CellTiter-Glo luminescence, 72 h; at 10 µM; stronger effect = lower value
# Method in brief: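 Material: primary human umbilical vein endothelial cells / Schedule: 72 h exposure, 37 °C, 5% CO2, 30 min RT equilibration / Signal: ATP-based CellTiter-Glo luminescent read / Read-out basis: percent of median DMSO-control luminescence / Control set: 32 DMSO-only cell-control wells (high), 32 MePR drug-control wells (low) per plate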
# [5] = growth inhibitors of H69AR lung tumor, primary screen, human, duplicate replicates (AID 580;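 active = viability at or under a set limit in both replicates, limit being median viability minus 3 SD, cut at about 48% in these data, passing the limit was not always enough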;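 note: 100% = mean luminescence of untreated wells and 0% = no signal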); settings: H69AR lung tumor cells viability, ATP luminescence, 72 h; at 10 µM; stronger effect = lower value
# [6] = reversal of MRP1-mediated doxorubicin resistance, pilot screen, H69AR cells, doxorubicin co-treatment (AID 601;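 active = viability loss from added drug above about 55%, and viability with drug at most 40%, in both replicates, limit read from the data, passing the limit was not always enough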); settings: CellTiter-Glo, 72 h, at 10 µM; for differential viability (reversal): stronger effect = higher value
# [7] = 384-well plate pilot, post-Golgi transport modulator project, inhibition of yeast transport mutant growth (AID 636; in the data active = inhibition above about 31%); settings: absorbance 615 nm, about 18 h, stronger effect = higher value
# [8] = growth suppression of yeast trafficking mutant, preliminary HTS, modulators of trafficking downstream of Golgi apparatus project, 1536-format plate, OD 615 nm (AID 637; in the data active = inhibition above about 30%); settings: yeast transport mutant growth, absorbance 615 nm, 18 h; stronger effect = higher value
# [9] = H69AR cells + 2 uM doxorubicin, measured here: viability with 2 uM doxorubicin, stronger effect = lower value
# [10] = H69AR cells, compound alone cytotoxicity
Compound,viability [1],Her2 level [2],viability [3],viability [4],viability [5],differential viability (reversal) ([6]; H69AR cells + 2 uM doxorubicin),"viability [6, 9]","viability [6, 10]",inhibition [7],inhibition [8]
CCCCOc1cccc(NC(=O)CSc2nccn2C)c1,107%,81.5% (inactive),107% (inactive),99.9% (inactive),85.3% (inactive),-1.98% (inactive),87.3%,85.3%,-7.03% (inactive),0.5% (inactive)
c1cc(CNc2ccc3c(c2)OCO3)ccn1,80%,92% (inactive),80% (inactive),70.7% (inactive),90% (inactive),-12.5% (inactive),103%,90%,-5.81% (inactive),-2.13% (inactive)
COc1ccccc1NC(=O)C1=C(C)Nc2ncnn2C1c1ccc(C)o1 (stereo not given),87.5%,99% (inactive),87.5% (inactive),104% (inactive),99.3% (inactive),11.7% (inactive),87.6%,99.3%,-0.26% (inactive),-2.79% (inactive)
Cc1nnc(SCc2cnc(-c3ccccc3)o2)[nH]c1=O,94%,86% (inactive),94% (inactive),86.7% (inactive),98% (inactive),12.2% (inactive),85.8%,98%,2.76% (inactive),-0.66% (inactive)
CCCc1cc(C(N)=O)c(NC(=O)c2ccco2)s1,102%,73.5% (inactive),102% (inactive),94.2% (inactive),87.3% (inactive),-5.96% (inactive),93.3%,87.3%,-3.29% (inactive),1.15% (inactive)
COc1ccccc1NC(=O)CSc1nnc(CC(=O)Nc2ccccc2)n1C,96%,80.5% (inactive),96% (inactive),113% (inactive),91% (inactive),-2.08% (inactive),93.1%,91%,-2.99% (inactive),-2% (inactive)
COCCN1C(=O)C(=O)/C(=C(/O)c2cccc(OC)c2)C1c1ccncc1 (stereo not given),99%,104% (inactive),99% (inactive),101% (inactive),93% (inactive),-3.51% (inactive),96.5%,93%,-0.26% (inactive),3.64% (inactive)
O=C(c1ccco1)N1CCN(C(=O)C2CCN(S(=O)(=O)c3cccc4nsnc34)CC2)CC1,98.5%,102% (inactive),98.5% (inactive),104% (inactive),83.5% (inactive),8.47% (inactive),75%,83.5%,-4.27% (inactive),-1.48% (inactive)
Cc1ccc(C)c(S(=O)(=O)NCc2ccc(C(=O)N3CCN(C)CC3)cc2)c1,99.5%,85.5% (inactive),99.5% (inactive),89.7% (inactive),91.7% (inactive),5.15% (inactive),86.5%,91.7%,-5.68% (inactive),-3% (inactive)
N#Cc1nc(COc2ccc(Br)cc2)oc1N1CCCC1,99%,90% (inactive),99% (inactive),89.4% (inactive),87.5% (inactive),0.745% (inactive),86.7%,87.5%,-7.07% (inactive),0.66% (inactive)
CCC(NS(=O)(=O)c1ccc(C)cc1)C(=O)N1CCC2(O)CCCCC2C1 (stereo not given),94%,105% (inactive),94% (inactive),90.7% (inactive),94.5% (inactive),5.91% (inactive),88.6%,94.5%,-3.2% (inactive),-1.8% (inactive)
CCNC(=O)COc1ccc(Br)cc1Cl,96%,91% (inactive),96% (inactive),92.1% (inactive),93.2% (inactive),-4.36% (inactive),97.6%,93.2%,-5% (inactive),-1.9% (inactive)
CC1(C)COCN1S(=O)(=O)c1ccc(C(=O)Nc2nnc(-c3ccc(Cl)s3)o2)cc1,70.5%,97% (inactive),70.5% (inactive),4.41% (active),15% (active),-18.8% (inactive),33.8%,15%,-5.21% (inactive),-1.43% (inactive)
Cc1cccc2sc(NC(=O)CN(C)S(=O)(=O)c3cccs3)nc12,76.5%,125% (inactive),76.5% (inactive),48.8% (inactive),92% (inactive),-0.425% (inactive),92.5%,92%,0.39% (inactive),-6.33% (inactive)
COCCN(CC(=O)NCc1ccccc1)C(=O)CCC(=O)Nc1ccccn1,112%,90.5% (inactive),112% (inactive),103% (inactive),92.9% (inactive),1.44% (inactive),91.5%,92.9%,-4.8% (inactive),1.94% (inactive)
Cc1ccc2[nH]c(=O)c(CN(Cc3ccc4c(c3)OCO4)Cc3nnnn3Cc3ccco3)cc2c1,102%,93% (inactive),102% (inactive),106% (inactive),88.9% (inactive),-3.68% (inactive),92.6%,88.9%,-2.99% (inactive),-3.49% (inactive)
